According to ChEMBL document CHEMBL3808325, “Discovery and Optimization of Macrocyclic Quinoxaline-pyrrolo-dihydropiperidinones as Potent Pim-1/2 Kinase Inhibitors” (ACS Med Chem Lett, 2016):

Key:
[1] = biological target: Casein kinase I isoform alpha-like (Homo sapiens) (UniProt Q8N752); test: Inhibition of full-length human CSNK1A1L expressed in bacterial system assessed as remaining enzyme activity at 1 uM by KINOMEscan assay
Outline: (§1)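 scanMAX KINOMEscan panel of 392 nonmutant kinases, compound tested at 1 μM. Result expressed as percent of control (POC). S(10) and S(1) scores are the fraction of kinases with POC below 10% and below 1%.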

Mus musculus [2] = test: In vivo inhibition of Pim1/2-mediated BAD protein phosphorylation at Ser-112 in human KMS-12-BM cells xenografted in SCID-beige mouse measured after 6 to 16 hrs by meso scale discovery assay; format: functional, organism-based
Outline: (§2)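 KMS-12-BM xenograft mice given a single oral dose of 25, 50 or 100 mg/kg. Tumor Ser-112 pBAD measured at time points through 16 h postdose. EC50 obtained by fitting all individual total plasma concentration–pBAD response data. Unbound value derived from mouse plasma fraction unbound.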

[3] = biological target: Mitogen-activated protein kinase kinase kinase 19 (Homo sapiens) (UniProt Q56UN5); test: Inhibition of human YSK4 assessed as remaining enzyme activity at 1 uM by KINOMEscan assay; outline: as §1
[4] = biological target: Serine/threonine-protein kinase pim-1 (Homo sapiens, UniProt P11309); test: Inhibition of human PIM1 assessed as remaining enzyme activity at 1 uM by KINOMEscan assay
Outline: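 Profiled at 1 μM compound across a scanMAX KINOMEscan panel of 392 nonmutant kinases. Activity is reported as percent-of-control (POC). Panel-wide S(10) and S(1) selectivity scores are the fraction of kinases with POC below 10% and below 1%.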

[5] = Volume of distribution at steady state in Sprague-Dawley rat at 2 mg/kg, iv; format: ADME, organism-based; settings: in vivo, read-out: Vdss
Outline: (§3)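 Pharmacokinetics in male Sprague–Dawley rats. Clearance also expressed as a percentage of liver blood flow. Oral bioavailability determined.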

[6] = Apparent permeability in pig LLC-PK1 cells at 5 uM; format: ADME, cell-based, Sus scrofa
Mus musculus [7] = test: In vivo inhibition of Pim1/2-mediated BAD protein phosphorylation at Ser-112 in human KMS-12-BM cells xenografted in SCID-beige mouse assessed as pBAD level at 100 mg/kg, po administered as single dose measured after 6 hrs by meso scale discovery assay; format: functional; design: scale not given: the % may be the effect or the level left; outline: as §2
[8] = Half life in Sprague-Dawley rat at 2 mg/kg, iv; format: ADME, organism-based; settings: in vivo; outline: as §3
[9] = biological target: Dual specificity tyrosine-phosphorylation-regulated kinase 1A (Homo sapiens) (UniProt Q13627); test: Inhibition of human DYRK1A assessed as remaining enzyme activity at 1 uM by KINOMEscan assay; outline: as §1
[10] = Drug metabolism in rat liver microsomes assessed as compound turnover at 1 uM incubated for 30 mins; format: ADME; settings: read-out: Drug metabolism
[11] = Fraction unbound in SCID-beige mouse plasma at 5 uM by LC/MS analysis; format: ADME, cell-free
[12] = biological target: Casein kinase II subunit alpha (Homo sapiens) (UniProt P68400); test: Inhibition of full-length human CSNK2A1 expressed in mammalian system assessed as remaining enzyme activity at 1 uM by KINOMEscan assay; outline: as §1
Mus musculus [13] = test: Toxicity in human KMS-12-BM cells xenografted SCID-beige mouse assessed as effect on body weight at 10 to 100 mg/kg, po qd; format: organism-based; settings: in vivo
Outline: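 Tolerability followed in KMS-12-BM xenograft mice given oral doses once daily at 10, 25, 50 or 100 mg/kg over a 16-day efficacy study. Body weight monitored throughout.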

[14] = biological target: Serine/threonine-protein kinase pim-2 (Homo sapiens, UniProt Q9P1W9); test: Inhibition of human full-length Pim2 expressed in Escherichia coli assessed as phosphorylation of biotinylated BAD peptide at Ser 112 preincubated for 30 mins followed by substrate addition measured after 1 hr by HTRF assay
Outline: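 Cell-free kinase assay using recombinant Pim-1 or Pim-2. Read-out is phosphorylation of a short BAD peptide sequence spanning Ser-112.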

[15] = biological target: Homeodomain-interacting protein kinase 3 (Homo sapiens) (UniProt Q9H422); test: Inhibition of human HIPK3 assessed as remaining enzyme activity at 1 uM by KINOMEscan assay; outline: as §1
[16] = biological target: Serine/threonine-protein kinase PIM (Homo sapiens, UniProt P11309+Q9P1W9+Q86V86); test: Inhibition of Pim1/2 in human KMS-12-BM cells assessed as phosphorylation of full-length BAD protein at Ser-112 incubated for 110 mins by flow cytometric analysis in presence of 20% FBS; format: cell-based
Outline: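 Cell assay in KMS-12-BM, a multiple myeloma line with relatively high endogenous Pim-1/2. Pim-dependent phosphorylation of full-length endogenous BAD at Ser-112 measured.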

Sequence of Mitogen-activated protein kinase kinase kinase 19 (Homo sapiens) (Q56UN5 whole entry): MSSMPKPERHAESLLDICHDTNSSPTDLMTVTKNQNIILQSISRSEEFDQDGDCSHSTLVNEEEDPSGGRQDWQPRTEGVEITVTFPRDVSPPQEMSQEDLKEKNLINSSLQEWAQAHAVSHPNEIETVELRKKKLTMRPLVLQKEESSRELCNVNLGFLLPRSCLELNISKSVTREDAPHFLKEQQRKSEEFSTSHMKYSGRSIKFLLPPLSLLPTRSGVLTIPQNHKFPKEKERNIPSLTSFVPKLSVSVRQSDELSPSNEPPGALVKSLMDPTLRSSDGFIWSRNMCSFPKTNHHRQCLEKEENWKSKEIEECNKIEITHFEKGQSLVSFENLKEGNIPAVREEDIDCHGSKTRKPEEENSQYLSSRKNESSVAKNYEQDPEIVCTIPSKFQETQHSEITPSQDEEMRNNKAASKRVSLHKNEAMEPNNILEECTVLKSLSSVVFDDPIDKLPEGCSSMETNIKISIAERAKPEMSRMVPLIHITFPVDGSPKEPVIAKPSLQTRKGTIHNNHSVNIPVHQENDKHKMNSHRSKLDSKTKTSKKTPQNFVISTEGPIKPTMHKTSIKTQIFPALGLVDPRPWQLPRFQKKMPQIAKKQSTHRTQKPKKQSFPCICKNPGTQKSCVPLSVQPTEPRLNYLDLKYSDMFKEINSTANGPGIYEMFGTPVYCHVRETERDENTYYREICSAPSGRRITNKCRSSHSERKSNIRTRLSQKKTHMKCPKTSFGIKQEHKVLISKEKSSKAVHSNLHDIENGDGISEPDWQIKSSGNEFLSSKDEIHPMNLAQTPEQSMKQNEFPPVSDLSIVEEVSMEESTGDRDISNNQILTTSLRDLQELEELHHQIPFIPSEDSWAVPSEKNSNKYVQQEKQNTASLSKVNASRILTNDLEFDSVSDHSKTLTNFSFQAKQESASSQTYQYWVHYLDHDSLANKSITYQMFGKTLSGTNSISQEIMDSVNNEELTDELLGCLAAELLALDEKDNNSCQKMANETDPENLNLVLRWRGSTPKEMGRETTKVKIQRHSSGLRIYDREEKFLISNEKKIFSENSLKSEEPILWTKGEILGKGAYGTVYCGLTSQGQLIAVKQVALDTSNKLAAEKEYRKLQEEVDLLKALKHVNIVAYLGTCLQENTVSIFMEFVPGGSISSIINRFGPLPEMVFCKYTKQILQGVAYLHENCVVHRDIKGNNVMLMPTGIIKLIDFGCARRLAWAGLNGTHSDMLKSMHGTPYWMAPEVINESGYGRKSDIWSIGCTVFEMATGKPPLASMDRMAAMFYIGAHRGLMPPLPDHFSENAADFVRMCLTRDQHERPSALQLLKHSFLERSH
Sequence of Casein kinase I isoform alpha-like (Homo sapiens) (Q8N752 whole entry, canonical isoform): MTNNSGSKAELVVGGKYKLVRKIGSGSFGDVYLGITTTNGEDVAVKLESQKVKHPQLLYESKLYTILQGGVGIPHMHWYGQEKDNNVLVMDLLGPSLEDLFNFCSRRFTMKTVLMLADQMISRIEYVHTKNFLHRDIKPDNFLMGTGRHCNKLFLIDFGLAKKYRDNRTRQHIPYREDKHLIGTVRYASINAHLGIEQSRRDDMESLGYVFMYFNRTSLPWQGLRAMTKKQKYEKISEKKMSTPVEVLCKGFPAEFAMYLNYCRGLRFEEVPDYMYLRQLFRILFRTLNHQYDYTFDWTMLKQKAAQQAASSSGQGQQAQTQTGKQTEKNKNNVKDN
Sequence of Serine/threonine-protein kinase pim-1 (P11309 whole entry, looked up): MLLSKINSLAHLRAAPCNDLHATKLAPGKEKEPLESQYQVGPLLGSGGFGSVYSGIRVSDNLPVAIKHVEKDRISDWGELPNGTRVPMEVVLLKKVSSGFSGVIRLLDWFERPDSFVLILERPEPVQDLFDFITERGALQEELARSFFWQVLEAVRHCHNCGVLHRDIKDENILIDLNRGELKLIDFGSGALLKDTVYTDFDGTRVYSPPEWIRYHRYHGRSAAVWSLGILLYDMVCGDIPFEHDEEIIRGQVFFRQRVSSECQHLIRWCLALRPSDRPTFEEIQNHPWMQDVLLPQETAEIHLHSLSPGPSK
Sequence of Serine/threonine-protein kinase pim-2 (Q9P1W9 whole entry): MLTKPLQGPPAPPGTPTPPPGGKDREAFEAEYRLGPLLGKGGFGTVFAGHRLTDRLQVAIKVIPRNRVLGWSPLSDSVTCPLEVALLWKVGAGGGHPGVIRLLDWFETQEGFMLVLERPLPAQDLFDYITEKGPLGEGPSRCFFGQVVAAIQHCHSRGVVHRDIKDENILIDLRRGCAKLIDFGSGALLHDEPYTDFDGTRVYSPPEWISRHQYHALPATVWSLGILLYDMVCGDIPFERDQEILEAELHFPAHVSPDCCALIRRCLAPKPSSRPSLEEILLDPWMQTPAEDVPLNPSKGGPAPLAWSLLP
Sequence of Casein kinase II subunit alpha (Homo sapiens) (P68400 whole entry, looked up): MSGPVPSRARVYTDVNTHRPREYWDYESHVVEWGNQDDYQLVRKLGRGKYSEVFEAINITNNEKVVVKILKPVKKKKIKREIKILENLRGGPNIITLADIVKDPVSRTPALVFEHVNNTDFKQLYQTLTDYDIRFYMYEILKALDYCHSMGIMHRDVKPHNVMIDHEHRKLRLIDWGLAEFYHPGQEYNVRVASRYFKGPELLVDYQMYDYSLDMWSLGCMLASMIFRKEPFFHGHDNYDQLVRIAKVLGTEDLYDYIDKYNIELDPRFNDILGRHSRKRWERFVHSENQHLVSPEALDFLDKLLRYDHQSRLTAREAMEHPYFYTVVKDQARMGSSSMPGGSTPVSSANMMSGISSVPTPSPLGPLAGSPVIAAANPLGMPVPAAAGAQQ
Sequence of Homeodomain-interacting protein kinase 3 (Homo sapiens) (Q9H422 whole entry, looked up): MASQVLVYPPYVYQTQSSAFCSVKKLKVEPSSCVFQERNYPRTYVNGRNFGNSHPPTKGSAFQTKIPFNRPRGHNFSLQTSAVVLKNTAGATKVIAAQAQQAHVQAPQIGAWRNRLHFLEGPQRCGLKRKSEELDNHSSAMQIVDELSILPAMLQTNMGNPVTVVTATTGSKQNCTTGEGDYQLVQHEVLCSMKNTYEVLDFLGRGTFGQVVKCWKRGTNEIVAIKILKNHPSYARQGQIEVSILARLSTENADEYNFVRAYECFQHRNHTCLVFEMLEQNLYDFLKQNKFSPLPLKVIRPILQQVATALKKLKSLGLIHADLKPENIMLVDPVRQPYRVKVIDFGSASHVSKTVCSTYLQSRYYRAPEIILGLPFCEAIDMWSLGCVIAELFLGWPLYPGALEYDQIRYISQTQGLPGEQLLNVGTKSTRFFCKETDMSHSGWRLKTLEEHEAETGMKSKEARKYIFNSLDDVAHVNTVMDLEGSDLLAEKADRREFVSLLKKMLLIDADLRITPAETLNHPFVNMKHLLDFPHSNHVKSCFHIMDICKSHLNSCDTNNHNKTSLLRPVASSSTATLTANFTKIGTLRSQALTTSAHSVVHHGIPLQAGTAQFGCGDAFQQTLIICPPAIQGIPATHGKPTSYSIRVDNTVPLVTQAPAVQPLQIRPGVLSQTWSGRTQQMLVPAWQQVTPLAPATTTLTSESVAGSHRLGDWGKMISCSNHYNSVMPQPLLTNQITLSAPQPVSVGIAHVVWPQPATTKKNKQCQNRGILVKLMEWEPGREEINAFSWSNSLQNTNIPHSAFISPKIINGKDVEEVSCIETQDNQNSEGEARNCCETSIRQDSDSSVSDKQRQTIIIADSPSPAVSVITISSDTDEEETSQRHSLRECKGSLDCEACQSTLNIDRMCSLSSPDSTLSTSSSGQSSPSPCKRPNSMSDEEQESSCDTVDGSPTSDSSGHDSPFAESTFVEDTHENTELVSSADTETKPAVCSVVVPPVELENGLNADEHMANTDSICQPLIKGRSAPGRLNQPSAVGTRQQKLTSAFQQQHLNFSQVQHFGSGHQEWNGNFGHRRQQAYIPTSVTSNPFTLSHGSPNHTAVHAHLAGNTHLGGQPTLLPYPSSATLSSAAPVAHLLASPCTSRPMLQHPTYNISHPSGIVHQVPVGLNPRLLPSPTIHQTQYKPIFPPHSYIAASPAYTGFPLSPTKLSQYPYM

Which Activity [1] does the source give for Cc1nc2cccc3c2nc1N[C@H](C)/C=C\C[C@H]1CNC(=O)c2cc-3[nH]c21 here?
Its Activity is < 10%.

And the Activity (Mus musculus [2])?
The Activity was “Dose-dependent effect”.

And the EC50 (Mus musculus [2])?
Its EC50 is 3600 nM.

And the Activity [3]?
Its Activity is < 10%.

And the Activity [4]?
Its Activity is < 10%.

And the Vd [5]?
Its Vd is 1.5 L/kg.

What about the Papp at 5 µM [6] of the same compound?
The Papp at 5 µM was 29 ×10⁻⁶ cm/s.

What about the Activity (Mus musculus [7]) of the same compound?
The Activity was 66%.

And the half-life [8]?
The half-life was 4 h.

And the Activity [9]?
Its Activity is < 10%.

And the metabolised at 0.5 h, 1 µM [10]?
Its metabolised at 0.5 h, 1 µM is 39%.

And the fraction unbound at 5 µM [11]?
The fraction unbound at 5 µM was 0.0084.

What about the Activity [12] of the same compound?
The Activity was < 10%.

What about the Activity (Mus musculus [13]) of the same compound?
The Activity was “Non-toxic”.

What about the IC50 [14] of the same compound?
Its IC50 is 0.5 nM.

What about the Activity [15] of the same compound?
Its Activity is < 10%.

And the IC50 [16]?
Its IC50 is 25 nM.
